Assay outcomes from PubChem BioAssay.
Only some compounds are listed: those with a hit (about 3.1% of all), similar ones and a draw of the others.
Lipid droplet: hepatic lipid droplet formation modulation; inhibition, % at 6.5 µM; AML12 mouse hepatocytes, oleate lipid droplets, BODIPY imaging; hit rate 0.4% among 240,000;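 active = lipid droplet intensity inhibited by at least 50%, with more than 500 cells counted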
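Material: mouse AML12 hepatocyte cell line, fixed after treatment; Timing: compound with oleate, overnight; Technique: high-content imaging of BODIPY-stained droplets and DAPI nuclei; Probe or stimulus: oleate, 100 µM final; Dosing: compound at 6.5 µM only.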
aDG glyco act: alpha-DG glycosylation activation; Pro5-aDG cells, alpha-DG glycosylation AlphaScreen (IIH6); 0% Pro5, 100% B10-LARGE cell signal; activation, % at 10 µM; hit rate 0.22% among 360,000; AID 624168;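 active = activation of at least 8% versus controls, or a plate z-score of at least 8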;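 also: Pro5 are CHO cells carrying HIG-tagged alpha-DG that lacks glycosylation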
ADAM10 inh: ADAM10 inhibition, QFRET primary screen; recombinant ADAM10, EDANS/DABCYL FRET peptide cleavage, 3 h; inhibition, % at 7 µM; hit rate 0.62% among 370,000; AID 720582;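 active = inhibition above a per-campaign cutoff equal to the mean of compounds falling between control-based bounds plus 3 SD, cut at about 20% in these data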;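 also: 0% = DMSO wells while the 100% control is not disclosed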
ADAM17 inh: inhibitors of human ADAM17 | recombinant ADAM17, EDANS/DABCYL FRET peptide cleavage | inhibition, % at 6.95 µM | hit rate 0.83% among 370,000;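 active = inhibition above the mean of compounds lying between control limits plus 3 SD, set per campaign, cut at about 8.5% in these data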;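 also: 0% = DMSO-only wells as the low control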
Target sequence (P78536 215-824 limits assumed): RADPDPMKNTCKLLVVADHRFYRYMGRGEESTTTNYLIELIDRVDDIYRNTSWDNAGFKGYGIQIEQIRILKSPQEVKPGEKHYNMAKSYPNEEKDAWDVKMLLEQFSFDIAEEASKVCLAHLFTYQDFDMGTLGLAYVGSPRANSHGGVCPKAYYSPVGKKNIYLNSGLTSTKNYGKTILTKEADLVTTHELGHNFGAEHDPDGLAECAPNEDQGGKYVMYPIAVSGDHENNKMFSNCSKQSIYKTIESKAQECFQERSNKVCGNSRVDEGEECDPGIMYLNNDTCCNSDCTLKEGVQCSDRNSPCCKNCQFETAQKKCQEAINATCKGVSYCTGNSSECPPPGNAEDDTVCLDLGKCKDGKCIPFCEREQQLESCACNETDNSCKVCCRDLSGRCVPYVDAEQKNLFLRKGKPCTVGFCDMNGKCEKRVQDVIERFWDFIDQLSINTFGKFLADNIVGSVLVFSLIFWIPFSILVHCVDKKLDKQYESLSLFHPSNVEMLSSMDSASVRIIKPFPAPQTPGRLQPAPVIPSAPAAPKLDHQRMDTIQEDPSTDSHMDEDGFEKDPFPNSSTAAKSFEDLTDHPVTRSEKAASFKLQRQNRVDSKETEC
MPTP inh: permeability transition pore inhibition; inhibition, % at 10 µM; isolated mouse mitochondria, Ca2+ swelling absorbance, 30 min; hit rate 1.4% among 360,000;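 active = inhibition of 50% or more, scaled per plate between neutral and stimulator controls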;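 also: 0% = DMSO wells given calcium and 100% = 1 mM EGTA wells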
V-ATPase pHluor: regulators of yeast V-ATPase proton transport | S. cerevisiae, pHLuorin cytosolic pH fluorescence | response, % at 10 µM | hit rate 0.37% among 350,000; in the data active = response mostly above about 7.3%, no sharp cut-off; inactive = mostly below about 5.4%; also: actives read high
ADAM10 confirm: human ADAM10 inhibition, confirmation | hit rate 1% among 2,100 | ADAM10 QFRET peptide cleavage, EDANS fluorescence | shares compounds with ADAM10 inh | inhibition, % at 6.95 µM;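 active = inhibition above about 20% chosen separately for each screening run, limit read from the data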;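 also: 0% = DMSO wells and 100% = marimastat wells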
ADAM17 counter: inhibits human ADAM17 in ADAM10 exosite counter-screen | shares compounds with ADAM10 inh | hit rate 0.5% among 2,100 | AID 743214 | inhibition, % at 6.95 µM | ADAM17 QFRET peptide cleavage, EDANS fluorescence;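 active = mean triplicate inhibition above the solvent-only control wells' mean plus 3 SD, cut at about 12% in these data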;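 also: 0% = DMSO wells and 100% = marimastat wells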
Numbers without * were called inactive; nt = no result shown.

SMILES	Lipid droplet	aDG glyco act	ADAM10 inh	ADAM17 inh	MPTP inh	V-ATPase pHluor	ADAM10 confirm	ADAM17 counter
Cc1ccc(S(=O)(=O)NCCC(c2ccccc2)c2ccco2)cc1 (stereo unspecified)	9	0	6	2	5	-1	nt	nt
OC(c1ccc2c(c1)OCO2)c1ncc(-c2cccc(C(F)(F)F)c2)[nH]1 (stereo unspecified)	nt	0	20*	6	2	nt	3	0
Cc1cc(O)c(-c2cc(C(=O)Nc3cccnc3)[nH]n2)cc1C	-6	0	-13	-8	5	4	nt	nt
C=CCN1C(C(=O)OC)CN(Cc2cn(Cc3ccc(OC)cc3)nn2)CCS1(=O)=O (stereo unspecified)	nt	nt	-5	-2	nt	nt	nt	nt
Nc1cccc(CCc2ccncc2)c1	4	0	21*	0	1	-1	0	0
CCOc1cc(CNn2cn[nH]c2=S)cc(Cl)c1OCc1ccccc1F	13	3	25*	12*	0	0	0	0
O=C(O)CSc1nnnn1C1CCCCC1	0	0	-6	-4	0	2	nt	nt
CCOC(=O)N1CCN(C(=O)C[C@H]2C(=O)N(Cc3ccc(OC)cc3)C3=CCCCC[C@@]32C(=O)OC)CC1	nt	nt	0	-2	nt	nt	nt	nt
COc1cc(C(O)c2nc(-c3cccc(C(F)(F)F)c3)cs2)ccc1F (stereo unspecified)	nt	0	21*	8	6	nt	5	1
O=C(NNc1ccccc1)C(=O)NNS(=O)(=O)c1ccc(CCCl)cc1	-14	0	35*	11*	0	0	13	1
CC(C)(C)c1cc(CP(=O)(c2ccccc2)c2ccccc2)cc(C(C)(C)C)c1O	-4	0	24*	5	-1	0	2	1
CC(=O)NC(c1ccc(F)c(F)c1)c1nc(-c2cccc(C(C)C)c2)cs1 (stereo unspecified)	nt	0	20*	7	1	nt	3	2
OC(c1ccc(F)cc1)c1nc(-c2ccc(F)c(Cl)c2)cs1 (stereo unspecified)	nt	0	20*	8	4	nt	7	2
O=S(=O)(Nc1ccc2c(c1)OCCO2)c1ccc(Br)s1	1	0	21*	3	14	1	2	0
COc1ccc(C(=O)N/N=C/c2ccc(OC)c(COc3ccccc3)c2)cc1	-12	0	71*	1	0	4	12	4
S=c1nc2ccccc2c2nc(-c3ccccc3)[nH]n12	nt	0	21*	2	2	-5	-3	-1
CC1CCCC(C)N1C(=C(Cl)Cl)C(=C1SCCS1)[N+](=O)[O-] (stereo unspecified)	-3	0	21*	8	2	2	1	1
Cc1cc(F)ccc1C(=O)N1CCC(Oc2cccnc2)CC1	nt	nt	-2	1	nt	nt	nt	nt
Cc1cccc(NC(=O)CCS(=O)(=O)c2ccccc2)c1C	nt	nt	-11	-2	nt	nt	nt	nt
CCc1nccn1CC(=O)c1ccc(O)c(O)c1	nt	nt	2	-1	nt	nt	nt	nt
Cn1cccc1/C=N/NC(=O)c1cc2ccccc2cc1O	-10	0	23*	1	4	4	8	5
C=CCn1c(COc2ccccc2)nnc1SCC(=O)Nc1ccc(Oc2ccccc2)cc1	nt	nt	21*	6	nt	nt	3	0
COc1ccc(C)cc1S(=O)(=O)N(CC(=O)N1CCOCC1)Cc1ccccc1	-6	0	1	-3	-1	-3	nt	nt
Cc1ccc2nc(C3CCN(S(=O)(=O)c4ccc5ccccc5c4)CC3)[nH]c2c1	5	1	26*	6	9	-1	6	2
O=C(Nc1ccccc1)c1ccccc1Oc1ccc(C(F)(F)F)cc1[N+](=O)[O-]	-16	0	21*	-5	4	5	4	1
SMILES	Lipid droplet	aDG glyco act	ADAM10 inh	ADAM17 inh	MPTP inh	V-ATPase pHluor	ADAM10 confirm	ADAM17 counter
CCN(C(=O)C1CCCN1S(=O)(=O)c1cccnc1)c1ccccc1 (stereo unspecified)	nt	nt	9	2	nt	nt	nt	nt
CC(=O)Nc1ccc(S(=O)(=O)Oc2ccccc2N2CCCCC2)cc1	-22	0	23*	8	29	10	2	0
O=C(CSc1ccccc1)NC1CCCCN(Cc2ccc(Cl)cc2)C1=O (stereo unspecified)	nt	nt	-2	-1	nt	nt	nt	nt
COC(=O)[C@]12C[C@H](CC(=O)NCc3ccccc3)C(=O)N(Cc3ccc(Cl)cc3Cl)C1=C[C@H](COCc1ccccc1)O[C@@H]2C	nt	nt	11	7	nt	nt	nt	nt
C[C@H](O)[C@@H]1C(=O)N2CCc3c([nH]c4c(-c5ccc6c(c5)OCO6)cccc34)[C@@H]2C[C@@H]1N(C)C(=O)NC1CCCCC1	nt	nt	-49	-16	nt	nt	nt	nt
O=C(CSc1nc2ccccc2s1)Nn1cnnc1	0	0	4	-3	0	-3	nt	nt
CC(=NNC(=O)CSc1nnc(-c2ccccc2)n1-c1ccccc1)c1ccc2ccccc2c1	nt	nt	-18	-2	nt	nt	nt	nt
COc1ccc(N2CCN(C(=S)Nc3ccc(C)cc3C)CC2)cc1	-10	0	21*	5	1	-7	0	0
COC(=O)[C@]12C[C@H](CC(=O)NCCCCc3ccccc3)C(=O)N(Cc3ccc(Cl)cc3Cl)C1=C[C@H](C1CCCC1)O[C@@H]2C	nt	nt	-7	-4	nt	nt	nt	nt
COCC(C)n1c(SCC(=O)N2CC(=O)Nc3ccccc32)nc2ccccc2c1=O (stereo unspecified)	nt	0	-7	-2	0	0	nt	nt
COc1ccc2oc(C)c(C(=O)NN)c2c1	-11	0	-1	-2	-1	0	nt	nt
COc1ccc(C(Nc2cc(C)ccn2)c2ccc3ccc(C)nc3c2O)cc1 (stereo unspecified)	-1	0	23*	1	4	1	20*	5
COCCCNC(=O)Cn1cc2c(n1)CCC(C)C2 (stereo unspecified)	3	0	87*	0	0	0	-1	0
CC(=O)OCC(=O)NCC1CCN(C(=O)C(=O)c2cc3ccccc3o2)CC1	nt	nt	2	-2	nt	nt	nt	nt
CCN(CC)C(=O)c1ccc(C(CCOC(=O)Oc2ccccc2)c2ccc(OC)cc2)cc1 (stereo unspecified)	nt	nt	8	2	nt	nt	nt	nt
